Compounds with a hit are over-represented: about 3% of the library has one in this group of screens.
Yeast growth inh: growth inhibitors of yeast BB579 in restrictive medium, primary screen, yeast lifespan-shortening project, S. cerevisiae | OD615, 48 h | inhibition, % at 10 µM | actives 0.51% (n = 140,000) | AID 804, 2007;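 active = inhibition above a set limit, 3 SD over the mean compound inhibition, cut at about 44% in these data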
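Assay system – yeast BB579 (DeaD) · Dosing – single compound dose of 10 µM, 0.25% DMSO final · Detection – OD615 turbidity measurement · Buffer or medium – CSMM-D restrictive synthetic medium containing dextrose (glucose) · Benchmarks – positive control amphotericin B 10 µg/mL · Incubation – 48 h exposure, 30 °C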
INS promoter inh: inhibitors of insulin promoter-driven GFP, primary screen, imaging, TRM-6 cells, eGFP reporter, cell count; reporter expression induced with tamoxifen; inhibition, % at 2 µM; actives 0.9% (n = 130,000);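 active = inhibition above the mean plus 3 SD, with well images judged a real hit on visual review, cut at about 60% in these data, passing the limit was not always enough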
Yeast lifespan up: compounds extending yeast replicative lifespan, primary screen, S. cerevisiae, OD615. S. cerevisiae growth with nicotinamide; deaD strain in restrictive glucose medium. inhibition of the nicotinamide effect, % at 10 µM. actives 0.68% (n = 130,000). AID 775, 2007;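 active = inhibition above a set limit, placed 3 SD over the median of all compounds, cut at about 26% in these data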;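 also: 0% = nicotinamide-treated wells and 100% = cells grown without nicotinamide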
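Test system: DeaD-strain S. cerevisiae / Buffer or medium: restrictive glucose medium / Also added: nicotinamide 1.5 mM / Doses: one concentration, 10 µM, DMSO 0.25% / Schedule: 48 h at 30 °C / Signal: OD615 measurement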
RAM network inh: inhibitors of the yeast RAM network, primary screen, dse1pr::URA3 reporter, 5-FOA selection | actives 1.8% (n = 190,000) | AID 868, 2007 | inhibition, % at 50 µM | S. cerevisiae dse1pr::URA3 reporter, 5-FOA growth OD615, 2 d; analog-sensitive cbk1-as2 kinase mutant strain;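 active = inhibition above a set limit, 3 SD over mean compound inhibition, cut at about 8.4% in these data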;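 also: 0% = DMSO-only wells with no growth and 100% = 10 µM 1-NA-PP1 full growth; inhibition rescues growth on 5-FOA so higher OD means more RAM inhibition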
Ins promoter up: insulin promoter activators in MIN6 cells, imaging, high-content screening, mouse beta cells; actives 0.3% (n = 190,000); MIN6 insulin promoter-GFP reporter; active compounds read high; z-score at 5 µM;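 active = z-score above 3 at 5 µM with at least 500 cells counted in the well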
Active calls of the source: *; nt = no result shown.

SMILES	Yeast growth inh	INS promoter inh	Yeast lifespan up	RAM network inh	Ins promoter up
CSc1ccc(/C=C/C(=O)NC(=O)c2ccccc2O)cc1	nt	-50.0	nt	2.1	-0.46
CCOc1cc(NC(=O)c2cccs2)c(OCC)cc1NC(=O)c1ccccn1	nt	nt	nt	3.2	0.76
CCOc1ccc2nc(SCC(=O)c3ccc(Cl)s3)sc2c1	-19.1	-23.1	0.6	9.8*	nt
O=C(CSc1ccsc1[N+](=O)[O-])N1CCN(c2ccccn2)CC1	nt	-5.0	nt	0.5	-0.11
Cc1ccc(C2C3CN(C(C)C)CC=C3C(C#N)=C(N)C2(C#N)C#N)cc1 (stereo not given)	-11.1	nt	-15.1	1.8	10.3*
O=c1nc(Nc2ccc(OCc3ccccc3)cc2)sc2ncccc12	nt	nt	nt	9.3*	-2.04
CCOc1ccc(/C=C/C(O)=C2/C(=O)NC3(C)CC2c2ccccc2O3)cc1OC (stereo not given)	nt	-46.7	nt	3.2	-0.19
Cc1nc2ccc(NC(=O)N3CCSCC3)cc2nc1C	-46.8	77.1*	-8.8	0.1	-0.48
Cc1ccc(SCC2=NN(c3nc(C)cc(C)n3)C(=O)C2)cc1	nt	66.7*	nt	-1.0	0.03
CNC(=S)N1CCN(C(=O)C2CCCO2)CC1 (stereo not given)	5.6	29.4	4.0	0.5	-0.14
COCCN1C(=O)c2ccccc2C(C(=O)NCCN(C)C)C1c1ccc(F)cc1 (stereo not given)	8.2	78.6*	-2.2	-0.7	-0.37
c1ccc(Nc2ccccc2Nc2ccccn2)nc1	-31.9	0.0	-3.2	3.9	-0.53
C=C(C)CCOC(=O)C(CC(=O)O)NCc1ccco1 (stereo not given)	nt	nt	nt	nt	-0.2
Cc1sc2ncnc(SCC(=O)NC3CC3)c2c1C	-57.1	100.0*	-5.0	1.6	0.56
Cc1ccc(C(=O)CSc2nnc(-c3snnc3C)n2C2CC2)cc1	nt	nt	nt	nt	1.12
O=S(=O)(NCCNS(=O)(=O)c1ccc(F)cc1)c1ccc(F)cc1	-51.8	23.9	-2.1	2.1	nt
CCOc1cc(/C=N/N=C2/NC(=O)C(CC(=O)O)S2)ccc1OCc1ccccc1Cl (stereo not given)	nt	-42.9	nt	3.7	-0.76
Cc1ccccc1NC(=O)c1cc([N+](=O)[O-])ccc1NCCN1C(=O)CCC1=O	nt	nt	nt	8.1	1.09
C#Cc1ccc([C@@H]2C=C(C(=O)NC3CC3)O[C@H](OCCCCO)C2)cc1	nt	nt	nt	nt	-0.01
COc1ccc2ccccc2c1CN1CCN(Cc2ccccc2)CC1	-11.5	78.4*	28.1	3.1	-1.9
COC(=O)C(CCSC)NS(=O)(=O)c1ccc(Cl)cc1 (stereo not given)	nt	0.0	nt	-0.5	-0.14
CCn1c(SCC(=O)Nc2nc3ccc(C)cc3s2)nc2c(c1=O)SC(C)C2 (stereo not given)	-64.2	0.0	20.7	10.3*	-1.42
COc1ccc(CC2(C)OC(c3ccc([N+](=O)[O-])cc3)=NN2C(C)=O)cc1 (stereo not given)	nt	nt	nt	nt	-0.43
O=C(O)c1ccc2nc(-c3ccccc3)sc2c1	47.4*	0.0	-7.9	0.1	0.22
O=C(Nc1ccc(C(=O)O)cc1)/C(=C\c1ccc2c(c1)OCO2)NC(=O)c1ccc(Br)cc1	nt	nt	nt	10.7*	0.96
SMILES	Yeast growth inh	INS promoter inh	Yeast lifespan up	RAM network inh	Ins promoter up
COc1cc2c3c(c1)/C(=C1/SC(NC(C)=O)=NC1=O)C(=O)N3C(C)(C)C=C2C	-71.9	25.0	-15.2	4.5	-1.7
COc1cc(/C=C2\S/C(=N/S(=O)(=O)Cc3ccccc3)NC2=O)c([N+](=O)[O-])cc1OC	nt	nt	nt	nt	-0.07
COc1ccc(OC)c(C2C3CN(C(C)C)CC=C3C(C#N)=C(N)C2(C#N)C#N)c1 (stereo not given)	-0.6	-478.6	-21.8	2.0	17.1*
COc1ccc(-c2cc(C(F)(F)F)nc(SCCC(=O)N3CCN4CCCC4C3)n2)cc1 (stereo not given)	-26.4	-43.2	-26.1	0.7	-0.37
COc1ccccc1NS(=O)(=O)c1cccc(C(=O)OCc2nc3ccccc3s2)c1	-18.6	7.7	1.6	8.4*	0.1
CCOC(=O)c1cc(CC)sc1NC(=O)C(c1ccccc1)c1ccccc1	-63.3	11.1	-8.1	9.3*	0.06
Cc1nn2c(-c3ccncc3)nnc2c2ccccc12	89.2*	-12.0	-13.1	1.6	0.04
COC(CNC(=O)c1ccc(Cn2c(=S)[nH]c3cc4c(cc3c2=O)OCO4)cc1)OC	-27.5	13.3	-12.0	0.1	3.48*
CSc1ccc(Cl)c(C(=O)NCCOc2ccccc2)c1	-29.9	nt	-31.2	0.9	0.08
CC(=O)/C(=N/Nc1cccc(Cl)c1)Sc1nnc(C(O)c2ccccc2)n1-c1ccccc1 (stereo not given)	3.6	nt	1.5	2.9	1.08
CS(=O)(=O)c1ncc(CO)n1Cc1ccccc1	nt	nt	nt	2.2	-0.34
O=c1c(Cc2ccc(F)cc2)c(O)ccn1CCCN1CCOCC1	nt	15.0	nt	-0.6	-0.32
CCOc1ccc(NC(=O)c2cnccn2)cc1	-38.9	94.3*	nt	0.9	0.38
Cc1cc(C(=O)COC(=O)c2ccc[nH]c2=O)c(C)n1-c1ccccc1	59.1*	42.9	21.6	-1.3	0.01
CCOC(=O)C1CCN(S(=O)(=O)c2ccc(-c3nc4ccccc4s3)s2)CC1	-34.4	nt	1.5	8.4*	-0.44
Cc1cccc(C(=O)Nc2cc(OCc3cccc(F)c3)c(Cl)cc2Cl)c1	-60.1	20.0	-14.5	9.4*	0.53
O=C1OCC(CO)(CO)N=C1NNc1ccc(Cl)c(Cl)c1	97.9*	nt	-19.3	-0.8	-0.47
OCC(O)CN1CCCC1 (stereo not given)	nt	nt	nt	nt	0.28
O=c1[nH]ncc(N/N=C\c2cccnc2)c1Cl	nt	nt	nt	nt	0.02
Cc1oc(/N=C/c2c(O)ccc3ccccc23)c(C#N)c1C	nt	nt	nt	nt	1.12
CCCCCC(=O)NC(=S)Nc1ccc(N2CCCCC2)c(Cl)c1	-26.7	nt	1.8	9.6*	-1.3
CCCCCCOC(=O)C(C#N)c1nc2ccccc2nc1N1CCN(C)CC1 (stereo not given)	-35.5	-81.2	-24.8	-0.1	-0.41
COc1cc(/C=N/OCC(=O)NC2CCCCC2C)ccc1OCc1ccc(Cl)cc1 (stereo not given)	-20.8	-24.3	-0.8	10.6*	-0.53
N#C/C(C(N)=O)=c1/ccc2c(c1)N1C3=C(CCCC3)CC3CCCCC31N=2 (stereo not given)	-18.9	nt	37.0*	8.4	-0.37
Brc1cnc2nc[nH]c2c1	nt	nt	nt	nt	0.23
COc1ccc(-c2nc(C(N)=O)c3[nH]c(=O)n(-c4cccc(Cl)c4)c3n2)cc1OC	-23.3	-110.0	-4.3	2.8	-0.45
CC(C)c1ccc(/C=C/C(=O)NCCCc2ccccc2)cc1	-17.0	0.0	5.2	8.6*	-0.05
CCCCC(=O)Nc1ccc(C(=O)Nc2ccc(S(=O)(=O)N3CCCC3)cc2)cc1	-81.8	-28.9	-5.3	8.6*	nt
